Assay results from ChEMBL document CHEMBL4732250, “Investigations on substituted (2-aminothiazol-5-yl)(imidazo[1,2-a]pyridin-3-yl)methanones for the treatment of Alzheimer's disease” (Bioorg Med Chem, 2021).

Experiments:
[1] = system: Rattus norvegicus; assay: Antiinflammatory activity in Sprague-Dawley rat acute model of carrageenan-induced paw edema assessed as inhibition of rat paw edema at 50 mg/kg, po pre treated for 1 hr followed by carrageenan-stimulation and measured after 3 hrs by plethysmometeric method relative to control; type: functional; conditions: time 4 hrs
In short: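 SD rats of either sex, 150–200 g, n = 6, dosed orally in 0.2% agar suspension. After 1 h, 0.1 mL 1% carrageenan in saline injected into the left hind sub-plantar paw. Paw volume measured by mercury plethysmometer before and 3 h after injection. % edema inhibition calculated. Mean ± SEM.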

[2] = system: Rattus norvegicus; assay: Antiinflammatory activity in Sprague-Dawley rat chronic model of formalin-induced paw edema assessed as inhibition of rat paw edema at 50 mg/kg, po pre treated for 1 hr followed by formalin-stimulation and measured after 1 day by plethysmometeric method relative to control; type: functional; conditions: 24 h
In short: (§1)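 Chronic paw edema. Oral pre-dose in 0.2% agar; after 1 h, 0.1 mL 2% formalin in saline injected into the left hind sub-plantar paw, repeated on 5 consecutive days. Paw volume by plethysmometer. % inhibition of edema size relative to disease control, days 1–5. n = 6, mean ± SEM, one-way ANOVA with Tukey's test.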

[3] = system: Rattus norvegicus; assay: Antiinflammatory activity in Sprague-Dawley rat chronic model of formalin-induced paw edema assessed as inhibition of rat paw edema at 50 mg/kg, po pre treated for 1 hr followed by formalin-stimulation and measured after 2 days by plethysmometeric method relative to control; type: functional; conditions: 48 h, time 2 day; in short: as §1
[4] = system: Rattus norvegicus; assay: Antiinflammatory activity in Sprague-Dawley rat chronic model of formalin-induced paw edema assessed as inhibition of rat paw edema at 50 mg/kg, po pre treated for 1 hr followed by formalin-stimulation and measured after 3 days by plethysmometeric method relative to control; type: functional; conditions: 72 h, time 3 day; in short: as §1
[5] = system: Rattus norvegicus; assay: Antiinflammatory activity in Sprague-Dawley rat chronic model of formalin-induced paw edema assessed as inhibition of rat paw edema at 50 mg/kg, po pre treated for 1 hr followed by formalin-stimulation and measured after 4 days by plethysmometeric method relative to control; type: functional; conditions: 96 h, time 4 day; in short: as §1
[6] = system: Rattus norvegicus; assay: Antiinflammatory activity in Sprague-Dawley rat chronic model of formalin-induced paw edema assessed as inhibition of rat paw edema at 50 mg/kg, po pre treated for 1 hr followed by formalin-stimulation and measured after 5 day by plethysmometeric method relative to control; type: functional; conditions: 120 h; in short: as §1
[7] = system: Rattus norvegicus; assay: Antiinflammatory activity in Sprague-Dawley rat chronic model of formalin-induced paw edema assessed as inhibition of rat paw edema at 40 mg/kg, po pre treated for 1 hr followed by formalin-stimulation and measured after 1 day by plethysmometeric method relative to control; type: functional; conditions: 24 h; in short: as §1
[8] = system: Rattus norvegicus; assay: Antiinflammatory activity in Sprague-Dawley rat chronic model of formalin-induced paw edema assessed as inhibition of rat paw edema at 40 mg/kg, po pre treated for 1 hr followed by formalin-stimulation and measured after 2 days by plethysmometeric method relative to control; type: functional; conditions: 48 h, time 2 day; in short: as §1
[9] = system: Rattus norvegicus; assay: Antiinflammatory activity in Sprague-Dawley rat chronic model of formalin-induced paw edema assessed as inhibition of rat paw edema at 40 mg/kg, po pre treated for 1 hr followed by formalin-stimulation and measured after 3 days by plethysmometeric method relative to control; type: functional; conditions: 72 h, time 3 day; in short: as §1
[10] = system: Rattus norvegicus; assay: Antiinflammatory activity in Sprague-Dawley rat chronic model of formalin-induced paw edema assessed as inhibition of rat paw edema at 40 mg/kg, po pre treated for 1 hr followed by formalin-stimulation and measured after 4 days by plethysmometeric method relative to control; type: functional; conditions: 96 h, time 4 day; in short: as §1
[11] = system: Rattus norvegicus; assay: Antiinflammatory activity in Sprague-Dawley rat chronic model of formalin-induced paw edema assessed as inhibition of rat paw edema at 40 mg/kg, po pre treated for 1 hr followed by formalin-stimulation and measured after 5 days by plethysmometeric method relative to control; type: functional; conditions: 120 h, time 5 day; in short: as §1
[12] = system: Rattus norvegicus; assay: Antiinflammatory activity in Sprague-Dawley rat chronic model of formalin-induced paw edema assessed as inhibition of rat paw edema at 50 mg/kg, po pre treated for 1 hr followed by formalin-stimulation and measured after 5 days by plethysmometeric method relative to control; type: functional; conditions: 120 h, time 5 day; in short: as §1
[13] = system: Rattus norvegicus; assay: Antiinflammatory activity in Sprague-Dawley rat acute model of carrageenan-induced paw edema assessed as inhibition of rat paw edema at 50 mg/kg, po pre treated for 1 hr followed by carrageenan-stimulation and measured after 3 hrs by plethysmometeric method relative to control

## CN(C)c1nc(N)sc1C(=O)c1cnc2ccccn12
[1]
  inhibition in vivo at 50 mg/kg: 32%

## Cc1cccn2c(C(=O)c3sc(N)nc3N(C)C)cnc12
[1]
  inhibition in vivo at 50 mg/kg: 81%
[2]
  inhibition in vivo at 50 mg/kg: 55%
[3]
  inhibition in vivo at 50 mg/kg: 56%
[4]
  inhibition in vivo at 50 mg/kg: 56%
[5]
  inhibition in vivo at 50 mg/kg: 54%
[6]
  inhibition in vivo at 50 mg/kg: 54%

## Cc1ccc2ncc(C(=O)c3sc(N)nc3-c3ccccc3)n2c1
[1]
  inhibition in vivo at 50 mg/kg: 77%

## Cc1ccc(-c2cc(C(F)(F)F)nn2-c2ccc(S(N)(=O)=O)cc2)cc1 [CELECOXIB]
[7]
  inhibition in vivo at 40 mg/kg: 67%
[8]
  inhibition in vivo at 40 mg/kg: 74%
[9]
  inhibition in vivo at 40 mg/kg: 70%
[10]
  inhibition in vivo at 40 mg/kg: 70%
[11]
  inhibition in vivo at 40 mg/kg: 68%

## Cc1cccn2c(C(=O)c3sc(N)nc3-c3ccccc3)cnc12
[1]
  inhibition in vivo at 50 mg/kg: 20%

## Cc1ccn2c(C(=O)c3sc(N)nc3-c3ccccc3)cnc2c1
[1]
  inhibition in vivo at 50 mg/kg: 26%

## Nc1nc(-c2ccccc2)c(C(=O)c2cnc3ccccn23)s1
[1]
  inhibition in vivo at 50 mg/kg: 40%

## Cc1ccn2c(C(=O)c3cnc4ccccn34)cnc2c1
[12]
  inhibition in vivo at 50 mg/kg: 61%
[13]
  inhibition in vivo at 50 mg/kg: 67%

## Cc1ccc2ncc(C(=O)c3sc(N)nc3N(C)C)n2c1
[1]
  inhibition in vivo at 50 mg/kg: 23%

## Cc1cccn2c(C(=O)c3cnc(N)s3)cnc12
[1]
  inhibition in vivo at 50 mg/kg: 31%
